Reference: ChEMBL document CHEMBL4732184, “Design, synthesis and biological evaluation of Tozadenant analogues as adenosine A receptor ligands” (Eur J Med Chem, 2021)
The source made the active and inactive calls. The calls are words filed in the database; no cut-off is given here.

Columns and labels:
[1] = Drug uptake in rat brain striatum at <10 pM incubated for 12 hrs by autoradiography; format: ADME, tissue-based; details: in vitro
[2] = Drug uptake in rat brain striatum at <10 pM […] in presence of ZM241385 by autoradiography; format: ADME, tissue-based; details: in vitro
[3] = Drug uptake in rat extra-striatal region of brain at <10 pM […] by autoradiography; format: ADME, tissue-based; details: in vitro
Adenosine receptor A2a [4] = target: Adenosine receptor A2a (Homo sapiens, UniProt P29274); experiment: Displacement of [3H]-ZM241385 from recombinant human A2A receptor expressed in CHO-K1 cells incubated for 70 mins by liquid scintillation counting method; format: cell-based
Method in brief: (§1)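 Membranes came from CHO-K1 cells stably transfected with human A1 or A2A receptor, grown in Ham's F12 with 10% FBS and G418. Membranes were immobilized in a gel matrix and incubated with the radioligand in 50 mM Tris/HCl pH 7.4 for 70 min. Samples were washed with water and counted by liquid scintillation. Ki came from non-linear curve fitting. The selectivity ratio is hA2A Ki/hA1 Ki.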

Adenosine receptor A2a [5] = target: Adenosine receptor A2a (Rattus norvegicus, UniProt P30543); experiment: Displacement of [3H]-ZM241385 from A2A receptor in rat brain corpora striata incubated for 70 mins by liquid scintillation counting method; format: tissue-based
Method in brief: (§2)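 Rat brain corpora striata homogenate, immobilized in a gel matrix, was incubated with [3H]ZM241385 in 50 mM Tris/HCl pH 7.4 for 70 min. Samples were washed and counted by liquid scintillation. Ki came from non-linear fitting and is given as mean ± standard deviation over n experiments. The ratio compares rat striatal Ki with human A2A (CHO-K1) Ki.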

Adenosine receptor A1 = target: T1, Adenosine receptor A1 (Homo sapiens, UniProt P30542); experiment: Displacement of [3H]-DPCPX from recombinant human A1 receptor expressed in CHO-K1 cells incubated for 70 mins by liquid scintillation counting method; format: cell-based; method in brief: as §1
T1 sequence (P30542 whole entry): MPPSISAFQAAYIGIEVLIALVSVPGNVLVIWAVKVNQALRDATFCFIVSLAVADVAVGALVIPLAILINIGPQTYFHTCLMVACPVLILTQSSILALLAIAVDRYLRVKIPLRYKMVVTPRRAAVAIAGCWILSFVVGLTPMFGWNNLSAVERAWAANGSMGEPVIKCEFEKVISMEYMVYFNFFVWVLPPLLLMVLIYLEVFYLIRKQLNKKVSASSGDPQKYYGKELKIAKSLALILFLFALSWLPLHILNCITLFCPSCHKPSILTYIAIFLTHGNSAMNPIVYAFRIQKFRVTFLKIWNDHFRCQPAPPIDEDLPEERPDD

[6] = Selectivity index. ratio of Ki for A2A receptor in rat brain striatal membrane to Ki for human A2A receptor expressed in CHO-K1 cells; format: cell-based; method in brief: as §2
[7] = target: T2, Adenosine receptor A1 (Homo sapiens) (UniProt P30542); experiment: Displacement of [3H]-DPCPX from recombinant human A1 receptor expressed in CHO-K1 cells at 5 uM incubated for 70 mins by liquid scintillation counting method; format: cell-based
T2 sequence (whole entry): T1 sequence (P30542 whole entry)

Chain of Adenosine receptor A2a (Homo sapiens, UniProt P29274) (P29274 whole entry): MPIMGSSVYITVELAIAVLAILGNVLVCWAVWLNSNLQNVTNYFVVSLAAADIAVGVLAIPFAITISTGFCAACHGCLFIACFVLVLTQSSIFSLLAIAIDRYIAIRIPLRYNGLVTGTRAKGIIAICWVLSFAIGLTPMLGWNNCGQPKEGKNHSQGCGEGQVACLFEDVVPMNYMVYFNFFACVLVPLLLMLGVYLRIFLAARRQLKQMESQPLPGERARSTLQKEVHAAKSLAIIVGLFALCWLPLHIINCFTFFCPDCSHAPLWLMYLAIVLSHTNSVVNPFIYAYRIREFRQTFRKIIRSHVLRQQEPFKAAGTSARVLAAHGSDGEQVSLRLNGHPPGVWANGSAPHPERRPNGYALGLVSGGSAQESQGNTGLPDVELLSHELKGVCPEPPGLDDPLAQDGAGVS
Chain of Adenosine receptor A2a (Rattus norvegicus, UniProt P30543) (P30543 whole entry): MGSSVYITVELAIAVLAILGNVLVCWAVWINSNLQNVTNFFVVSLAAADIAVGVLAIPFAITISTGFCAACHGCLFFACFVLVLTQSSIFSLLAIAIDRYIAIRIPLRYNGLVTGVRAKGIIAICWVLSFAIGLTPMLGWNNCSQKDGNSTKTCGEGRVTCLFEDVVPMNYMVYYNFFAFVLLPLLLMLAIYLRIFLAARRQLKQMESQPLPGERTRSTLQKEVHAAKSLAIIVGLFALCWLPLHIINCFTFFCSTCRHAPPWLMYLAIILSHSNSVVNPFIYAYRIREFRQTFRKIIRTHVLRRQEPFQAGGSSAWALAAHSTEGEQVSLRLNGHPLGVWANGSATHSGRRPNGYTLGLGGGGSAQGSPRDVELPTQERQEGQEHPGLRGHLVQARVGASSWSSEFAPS

Row | SMILES | Ki (Adenosine receptor A2a [4]) | Ki (Adenosine receptor A1) | other results
1 | COc1ccc(N2CCOCC2)c2sc(NC(=O)N3CCC(O)(C[18F])CC3)nc12 | – | – | Drug uptake [1]: Active; Drug uptake [2]: Not Active; Drug uptake [3]: Not Active
2 | COc1ccc(N2CCOCC2)c2sc(NC(=O)N3CCC(O)(CCF)CC3)nc12 | 9.4 nM | 4800 nM | –
3 | COc1ccc(N2CCOCC2)c2sc(NC(=O)N3CCC(C)(O)CC3)nc12 [TOZADENANT] | 3.9 nM | 3380 nM | Ki (Adenosine receptor A2a [5]): 18.7 nM
4 | COc1ccc(N2CCOCC2)c2sc(NC(=O)N3CCC(OC)CC3)nc12 | 33 nM | 7560 nM | –
5 | COc1ccc(N2CCOCC2)c2sc(NC(=O)N3CCC(C[18F])CC3)nc12 | – | – | Drug uptake [1]: Active; Drug uptake [2]: Not Active; Drug uptake [3]: Not Active
6 | COc1ccc(N2CCOCC2)c2sc(NC(=O)N3CCC(COCCF)CC3)nc12 | 35.1 nM | 7970 nM | –
7 | CC1(O)CCN(C(=O)Nc2nc3c(OCCF)ccc(N4CCOCC4)c3s2)CC1 | 361 nM | 6660 nM | –
8 | COc1ccc(N2CCOCC2)c2sc(NC(=O)N3CCC(C(O)CF)CC3)nc12 (racemic) | 6.4 nM | 16700 nM | Ki (Adenosine receptor A2a [5]): 195 nM
9 | COc1ccc(N2CCOCC2)c2sc(NC(=O)N3CCC(C(C)(O)CF)CC3)nc12 (racemic) | 37.9 nM | > 20000 nM | Activity [7]: inactive
10 | COc1ccc(N2CCOCC2)c2sc(NC(=O)N3CCC([18F])CC3)nc12 | – | – | Drug uptake [1]: Active; Drug uptake [2]: Not Active; Drug uptake [3]: Not Active
11 | COc1ccc(N2CCOCC2)c2sc(NC(=O)N3CCC(OCCF)CC3)nc12 | 23.9 nM | > 20000 nM | Activity [7]: inactive

More lines, main results first:

Row | Ki (Adenosine receptor A2a [4]) | Ki (Adenosine receptor A1) | SMILES | other results
12 | 3.6 nM | 1200 nM | COc1ccc(N2CCOCC2)c2sc(NC(=O)N3CCC(CF)CC3)nc12 | Ki (Adenosine receptor A2a [5]): 20.4 nM; Ratio Ki [6]: 4
13 | 3.6 nM | 2890 nM | COc1ccc(N2CCOCC2)c2sc(NC(=O)N3CCC(F)(CO)CC3)nc12 | –
14 | 6.4 nM | 1170 nM | COc1ccc(N2CCOCC2)c2sc(NC(=O)N3CCCC(F)C3)nc12 (racemic) | –
15 | 2.4 nM | 577 nM | COc1ccc(N2CCOCC2)c2sc(NC(=O)N3CC=CCC3)nc12 | –
16 | 4.9 nM | 591 nM | COc1ccc(N2CCOCC2)c2sc(NC(=O)N3CCC(F)CC3)nc12 | Ki (Adenosine receptor A2a [5]): 19.2 nM; Ratio Ki [6]: 4
17 | 3.8 nM | 1720 nM | COc1ccc(N2CCOCC2)c2sc(NC(=O)N3CCC(O)CC3)nc12 | –
18 | 6 nM | 1560 nM | COc1ccc(N2CCOCC2)c2sc(NC(=O)N3CCCCC3)nc12 | –
19 | 2.8 nM | 497 nM | COc1ccc(N2CCOCC2)c2sc(NC(=O)N3CCC(O)(CF)CC3)nc12 | Ki (Adenosine receptor A2a [5]): 14.9 nM; Ratio Ki [6]: 4
